Screens from PubChem BioAssay.
TAAR1 antag = human TAAR1 antagonism; AID 624466; Q96RJ0; CHO RD-HGA16 TAAR1, Fluo-8 calcium fluorescence, antagonist; inhibition, % at 3 µM; hit rate 1.5% among 360,000;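 active = inhibition above a per-plate cutoff, the mean inhibition of test compounds on that plate plus 3 SD, cut at about 49% in these data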;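 note: 0% = DMSO plus EC80 beta-PEA response and 100% = DMSO alone without agonist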
Target sequence (Q96RJ0 whole entry, looked up): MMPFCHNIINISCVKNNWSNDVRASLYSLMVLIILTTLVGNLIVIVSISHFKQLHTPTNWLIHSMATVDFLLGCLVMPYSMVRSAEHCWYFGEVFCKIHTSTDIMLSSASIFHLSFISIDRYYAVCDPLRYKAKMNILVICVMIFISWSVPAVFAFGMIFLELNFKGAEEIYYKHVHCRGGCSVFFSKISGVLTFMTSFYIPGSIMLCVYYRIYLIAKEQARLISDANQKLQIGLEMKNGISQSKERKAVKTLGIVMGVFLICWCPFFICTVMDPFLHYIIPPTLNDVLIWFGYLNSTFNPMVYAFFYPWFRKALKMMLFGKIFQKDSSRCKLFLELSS
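Test system: RD-HGA16 CHO cells with stable hTAAR1 and Gα16 / Probe or stimulus: EC80 β-phenethylamine stimulus / Times: seeding 17-24 h prior, 75-min 37 °C, 30-min RT dye loading / Detection: Fluo-8 calcium-sensitive fluorescence / Read-out basis: % inhibition scaled between DMSO and EC80 PEA controls / Repeats: singlicate, one well per test compound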
CHRM1 agonist = agonists of human M1 muscarinic receptor | P11229 | CHO-K1 hM1, Fluo-8 calcium fluorescence, agonist mode; 0% DMSO, 100% acetylcholine EC100 | activation, % at 3 µM | hit rate 0.33% among 360,000;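 active = activation above the run's mean compound activation plus 3 SD, cut at about 16% in these data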;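 note: peak over basal fluorescence ratio within a 140 s kinetic read after compound addition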
M1 PAM = positive allosteric modulators of human M1 muscarinic receptor. activation, % at 3 µM. AID 588819. hit rate 0.088% among 360,000. CHO-K1 hM1, Fluo-8 calcium fluorescence, ACh EC20; 0% = ACh EC20, 100% = maximal ACh. P11229; in the data active = activation above about 19%, passing the limit was not always enough
HTR2A ag = mouse HTR2A agonism via beta-arrestin recruitment; AID 624169; P35363; hit rate 0.66% among 360,000; activation, % at 7.6 µM; CHO-K1 mHTR2A beta-arrestin complementation, luminescence; percent of 30 µM serotonin response;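 active = activation above a run cutoff, the mean activation of all tested compounds plus 3 SD, cut at about 14% in these data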;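 note: 0% = plate median of compound wells and 100% = 30 µM serotonin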
TAAR1 ag = human TAAR1 agonism. hit rate 0.99% among 360,000. activation, % at 3 µM. CHO RD-HGA16 TAAR1, Fluo-8 calcium fluorescence; vehicle wells 0%, saturating PEA agonist 100%;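 active = activation above the mean activation of all test compounds in the run plus 3 SD, cut at about 38% in these data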
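Test system: RD-HGA16 (CHO) cells co-expressing Gα16 and hTAAR1; dosing: one-point dosing at 3 µM (nominal); timing: 17-24 h seeding, 75 min 37 °C dye, 30 min RT; signal: kinetic Fluo-8 calcium fluorescence; read-out basis: % activation relative to PEA EC100 response; controls: DMSO and PEA EC100; replicates: n 1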
CHRM1 antagonist = human CHRM1 antagonism. P11229. CHO-K1 hM1, Fluo-8 calcium fluorescence, ACh EC80 antagonist. inhibition, % at 3 µM. hit rate 1.3% among 360,000. AID 588852;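 active = percent inhibition above its own plate's cutoff, namely the mean of that plate's compound wells plus 3 SD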;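 note: peak over basal fluorescence ratio during 140 s after agonist addition; 0% = ACh EC80 plus DMSO and 100% = DMSO alone without agonist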
TAAR1 nonsel count = counter-screen for TAAR1 antagonists: nonselective antagonists; shares compounds with TAAR1 antag; counterscreen cell line, calcium fluorescence, antagonist mode; inhibition, % at 3 µM; hit rate 77% among 2,400; AID 651780; in the data active = inhibition above about 22%;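 note: CHO-Ga16 host cells stimulated with ATP at an EC80 level; 0% = agonist EC80 plus vehicle and 100% = vehicle without agonist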
TAAR1 ant conf = confirmation of human TAAR1 antagonists. inhibition, % at 3 µM. hit rate 40% among 2,400. TAAR1-expressing cells, fluorescence antagonist read-out. AID 651785. shares compounds with TAAR1 antag; in the data active = inhibition above about 49%;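 note: CHO-Ga16 host cells challenged with agonist PEA near its EC80; 0% = agonist at EC80 plus vehicle and 100% = vehicle with no agonist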
Ga16 nonsel ag = nonselective Ga16 agonist in TAAR1 antagonist counter-screen; Ga16-expressing cells, calcium fluorescence, agonist counterscreen; hit rate 18% among 2,400; shares compounds with TAAR1 antag; AID 651953; activation, % at 3 µM; in the data active = activation above about 12%;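 note: 0% = vehicle wells and 100% = saturating stimulus response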
TAAR1 ag count = counter-screen for human TAAR1 antagonists: TAAR1 agonists; AID 651955; hit rate 2% among 2,400; hTAAR1 cell line, fluorescence activation, agonist mode; shares compounds with TAAR1 antag; activation, % at 3 µM; in the data active = activation above about 37%;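 note: CHO cells stably expressing TAAR1 with calcium dye readout; 0% = DMSO vehicle and 100% = full agonist response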
Starred values were filed as active, the others as inactive; . = not tested or not shown. Sampled rows, rich in hits. Any-hit rate of the full collection: about 3.9%.

SMILES | TAAR1 antag | CHRM1 agonist | M1 PAM | HTR2A ag | TAAR1 ag | CHRM1 antagonist | TAAR1 nonsel count | TAAR1 ant conf | Ga16 nonsel ag | TAAR1 ag count
COc1ccc(-c2ccc3c(n2)CCCN3S(=O)(=O)c2cccs2)cc1 | 81* | . | . | . | 13 | . | 42* | 64* | 11 | 13
Cc1nc2c(OCc3ccc(OC(F)F)cc3)cccn2c1N(C)C(=O)CCC1CCCC1 | 78* | -5 | -23 | -6 | 2 | 13 | 39* | 54* | 7 | 3
COc1ccc(C(=O)N2CCOC2CNC(=O)C(=O)NCc2ccc(F)cc2)cc1 (configuration not stated) | -10 | -2 | 11 | -2 | 0 | -19 | . | . | . | .
O=C(CN1CCOCC1)N1c2ccccc2Sc2ccccc21 | 12 | -8 | -11 | 3 | 2 | 10 | . | . | . | .
Cn1cccc1/C=C1/SC(=S)N(CC(=O)O)C1=O | 2 | -4 | 3 | -5 | 3 | -9 | . | . | . | .
Cc1ccc(S(=O)(=O)NCC(=O)OCc2nnc(-c3ccccc3)o2)cc1 | -5 | -2 | 3 | -1 | 2 | -5 | . | . | . | .
CCOC(=O)c1ccccc1OCc1cc(/C=N/NC(=O)c2ccncc2)ccc1OC | 77* | 0 | -12 | 4 | 13 | 15 | 36* | 54* | 10 | 6
Cc1cc(Cl)cc(C)c1OCCOCCNCc1ccccc1 | -1 | -8 | -16 | -6 | 15 | 19 | . | . | . | .
O=C(O)c1cccc(NC(=O)c2ccc(Cl)c(S(=O)(=O)N3CCCCCC3)c2)c1 | 46 | -2 | 10 | 12 | 2 | -7 | . | . | . | .
CN(c1ccccc1)S(=O)(=O)c1cccc(NC(=O)c2cc(=O)c3ccccc3o2)c1 | 74* | -6 | -8 | 2 | 19 | 1 | 40* | 57* | 12* | 7
O=C(c1ccc(N2CN(C(=O)c3ccco3)c3nc4ccccc4nc32)cc1)N1CCOCC1 | 53* | -3 | 1 | 4 | 26 | 0 | 21 | 43 | 10 | 9
OC(CNC1CCCC1)COc1ccc(-c2ccccc2)cc1 (configuration not stated) | 1 | -2 | 2 | -4 | 13 | 14 | . | . | . | .
O=C(Cc1c[nH]c2ccccc12)Nc1ccc(Nc2cccnc2)c(-c2ccc(Cl)c(Cl)c2)c1 | 71* | . | . | . | 11 | . | 38* | 56* | 9 | 10
O=C(NCc1ccccc1)C(c1ccccc1)N(Cc1ccc2c(c1)OCO2)C(=O)Cc1cccs1 (configuration not stated) | 80* | 1 | -15 | -5 | 10 | 45* | 40* | 59* | 12* | 8
CCc1[nH]nc2c1C1(CCN(C(=O)OCc3ccccc3)CC1)C(C#N)=C(N)O2 | 63* | -2 | 5 | -1 | 33 | -7 | 34* | 57* | 16* | 30
COc1ccc(-c2csc(N3CCN(c4cc5c(cc4Cl)nc(-c4ccncc4)n5CCOCCO)CC3)n2)cc1 | 50* | -7 | 8 | -6 | 13 | -7 | 34* | 33 | 8 | 0
Cc1ccc(Cl)cc1N1CCN(C(=O)CSc2nnc3n2C(C)(C)Cc2ccccc2-3)CC1 | 60* | 1 | -15 | 6 | 19 | 50* | 44* | 48 | 11 | 6
CC(=O)Nc1ccc(SCC(=O)c2c(N)n(Cc3ccccc3)c(=O)n(C)c2=O)cc1 | 77* | -1 | -1 | 2 | 20 | -21 | 30* | 44 | 13* | 14
Cc1cc(C)n(-c2ccc(C(=O)OCC(=O)NC(c3ccccc3)c3ccccc3)cc2)n1 | 66* | -5 | -12 | 1 | 13 | 14 | 27* | 52* | 7 | 19
O=C(CSc1nc(=O)n2ccccc2n1)NCc1ccccc1 | -10 | -1 | 2 | 1 | 3 | 4 | . | . | . | .
C/C(=N\Nc1nc(Cl)c(Cl)cc1Cl)c1ccc(S(=O)(=O)NCc2ccco2)cc1 | 65* | -7 | 2 | -1 | 10 | -11 | 40* | 52* | 9 | 5
O=C(c1ccco1)N(CCCN1CCOCC1)c1nc(-c2ccc(Cl)cc2)cs1 | 14 | -1 | -7 | 0 | 11 | 0 | . | . | . | .
COc1ccc(OC)c(NC(=O)CCCCCn2nnc3ccccc3c2=O)c1 | 8 | -3 | 4 | -3 | 2 | -2 | . | . | . | .
CCN=C1NN=C(c2cc(C)n(Cc3ccco3)c2C)CS1 | -8 | -7 | -1 | 0 | 1 | -2 | . | . | . | .
O=C(c1cccs1)c1coc2ccc(O)c(CN3CCOCC3)c12 | 106* | -4 | 3 | -3 | -4 | 0 | 2 | 5 | 2 | 3
SMILES | TAAR1 antag | CHRM1 agonist | M1 PAM | HTR2A ag | TAAR1 ag | CHRM1 antagonist | TAAR1 nonsel count | TAAR1 ant conf | Ga16 nonsel ag | TAAR1 ag count
CCNC(=S)N/N=C/c1cccc(OCc2c(F)cccc2Cl)c1 | 57* | -7 | 7 | 0 | 6 | -9 | 13 | 47 | 11 | 12
O=C(Nc1nccs1)c1cc(-c2ccccc2)nc2ccccc12 | 66* | -5 | -6 | 3 | 12 | 6 | 28* | 54* | 6 | 2
CN(C)c1ccc(-c2cc(NC=O)c3ncc(-c4ccc(F)c(Cl)c4)n3c2)cc1 | -4 | 11 | -14 | -3 | 8 | 17 | . | . | . | .
CC/C(=N\NC(=O)CCC(=O)NCc1ccccc1)c1ccc(O)cc1 | -7 | -2 | 13 | 1 | 2 | -9 | . | . | . | .
O=C(Oc1ccc(/C=N/NC(=O)c2ccccc2O)cc1)c1ccccc1 | 74* | 0 | -5 | 7 | 10 | 11 | 38* | 68* | 8 | 10
CCOC(=O)c1nn(-c2ccccc2F)c(-c2ccccc2)c1C(=O)c1ccccc1 | 56* | -1 | -3 | -4 | 5 | 11 | 10 | 33 | 9 | 11
Cc1ccc(CSCCNC(=O)/C=C/c2ccccc2Cl)cc1 | 52* | -4 | -4 | 0 | 10 | -2 | 25* | 27 | 3 | 6
CC(C)N(Cc1ccccc1)C(=O)CN1C(=O)NC(Cc2ccccc2)(c2ccccc2)C1=O (configuration not stated) | -18 | -3 | 9 | 8 | -1 | -6 | . | . | . | .
